In the library only some 2.7% were active in any assay of this set; here they are far more common.
Wee1 stabilizer – human Wee1 degradation inhibition, primary screen. P30291. HeLa Luc-Wee1K328M stability, luciferase luminescence; 100% = proteasome inhibitor MG132 effect. reporter increase, % at 5 µM. actives 1.2% (n = 220,000). AID 1321;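 active = activation above the mean of all tested compounds plus 3 SD, set per screening run, cut at about 8.8% in these data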;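 also: cells exposed to compound for 20 h before luminescence read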
MDM2 E3 inh – blocks human Mdm2 ubiquitin ligase activity | actives 0.11% (n = 210,000) | cell-based MDM2 ubiquitination luciferase reporter, 2 h; 0 = plate control, 100 = twice control, blank-subtracted | signal enhancement, % at 5 µM | AID 1230 | Q00987;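 active = signal enhancement of 30% or more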;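 also: luminescence tracks abundance of the self-degrading MDM2-luciferase fusion protein; higher signal means inhibition of MDM2 E3 ligase activity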
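Timing – 2 h compound exposure at 37 °C · Assay system – mammalian cells stably expressing self-ubiquitinating, self-degrading MDM2 E3–luciferase fusion · Amount – 2000 cells seeded into each well · Measure – % luminescence enhancement versus blank-corrected plate control mean · Measured by – SteadyLite luminescence, 15 min reagent step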
Hck Nef HTS – inhibitors of human Hck kinase activated by Nef | Recombinant Hck-YEEI plus Nef, Z-Lyte FRET kinase assay | inhibition, % at 20 µM | actives 0.68% (n = 220,000);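 active = Hck-Nef kinase inhibition above about 50%, limit read from the data; inactive = inhibition below that limit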
14-3-3 Bad inh – disrupts binding of bovine 14-3-3 zeta to phospho-Bad peptide | TR-FRET 14-3-3zeta/Dy647-pBad peptide displacement, 1 h | inhibition, % at 21.7 µM | actives 0.71% (n = 220,000) | AID 781;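 active = inhibition above about 70%, limit read from the data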
Target sequence (P63103 whole entry, looked up): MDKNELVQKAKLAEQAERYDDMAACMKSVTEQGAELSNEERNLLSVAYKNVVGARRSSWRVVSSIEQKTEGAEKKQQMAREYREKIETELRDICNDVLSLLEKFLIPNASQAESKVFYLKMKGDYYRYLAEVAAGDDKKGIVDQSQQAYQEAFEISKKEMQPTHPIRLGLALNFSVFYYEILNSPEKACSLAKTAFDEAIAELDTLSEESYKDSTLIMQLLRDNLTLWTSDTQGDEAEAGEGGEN
TbHK1 inh – blocks Trypanosoma brucei hexokinase 1 activity. actives 0.11% (n = 220,000). recombinant TbHK1, G6PDH-coupled NADH A340. inhibition, % at 10 µM;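 active = inhibition of 50% or more in the single-dose primary screen; inactive = inhibition below 50%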
Wee1 degr conf – confirmation of human Wee1 degradation inhibitors. shares compounds with Wee1 stabilizer. HeLa Luc-Wee1K328M degradation, luminescence; vehicle 0%, proteasome-blocked wells 100%. activation, % at 5 µM. actives 4% (n = 1,100). AID 1410; in the data active = activation above about 8.9%
Numbers stand for hits; 0 = inactive; - = no result given.

SMILES	Wee1 stabilizer	MDM2 E3 inh	Hck Nef HTS	14-3-3 Bad inh	TbHK1 inh	Wee1 degr conf
CC(=C/c1ccccc1)/C=N/NC(=O)c1ccccn1	32	0	0	0	0	0
O=C(COc1ccccc1F)Nc1cc(S(=O)(=O)N2CCOCC2)ccc1N1CCOCC1	0	0	0	0	0	-
CCOC(=O)CC(NC(=O)c1ccccc1F)c1ccc(C)cc1 (stereo not given)	0	0	0	0	0	-
CCC(C(=O)Nc1nccs1)c1ccccc1 (stereo not given)	17	0	0	0	0	0
O=C(Cn1nc(Cc2ccncc2)c2ccccc2c1=O)Nc1cccnc1Cl	0	-	0	0	0	-
Cc1cc(C)n2nc(C(=O)NCc3ccco3)cc2n1	17	0	0	0	0	0
CCCOc1ccc(/C(O)=C2/C(=O)C(=O)N(CCCn3ccnc3)C2c2cccnc2)cc1 (stereo not given)	0	-	0	0	0	-
CCc1ccc(CN(C)C(=O)CC2C(=O)NCCN2Cc2ccoc2)cc1 (stereo not given)	0	0	0	0	0	-
O=C1N=C(N2CCCC2C(=O)O)S/C1=C\c1ccco1 (stereo not given)	13	0	0	0	0	0
CNC(=O)C(=O)NCCc1ccc(Cl)cc1	20	0	0	0	0	0
Cc1cc(/C=C2\NC(=S)NC2=O)c(C)n1-c1cccnc1	0	0	0	0	0	-
O=[N+]([O-])c1cccc(/C=N/Nc2nc(NCc3ccccc3)nc(N3CCOCC3)n2)c1O	0	0	0	0	0	-
Clc1ccc(Cn2ncc3c(N4CCCC4)ncnc32)cc1	16	0	0	0	0	0
O=C(CSc1nc2ccccc2c(=O)n1NC(=O)c1ccccc1)c1ccccc1	0	0	0	0	0	-
Cc1cc(=O)n2c(n1)NC(Nc1cccc(C)c1C)=NC2c1ccccc1 (stereo not given)	0	0	0	0	0	-
COc1ccc(NC(=O)c2onc(C)c2Cl)cc1OC	0	0	0	0	0	-
Cc1noc(C)c1-c1nc(CS(=O)(=O)c2ccc(F)cc2)no1	0	0	0	0	0	-
O=C(CN1N=C(c2ccccc2)CCC1=O)NCCN1CCc2ccccc2C1	13	-	0	0	0	0
O=S(=O)(Cc1ccc(Cl)cc1)N1CCN(Cc2ccccc2)CC1	0	0	0	0	0	-
COc1cccc(CC2(CO)CCN(Cc3ccc(NC(C)=O)cc3)CC2)c1	22	0	0	0	0	0
COc1ccc(-n2nnnc2SCC(=O)Nc2nnn(C)n2)cc1	11	0	0	0	0	0
Cc1cc(C)nc(NC(=O)c2ccc(Cl)cc2)n1	17	0	0	0	0	0
Cc1c(NC(=O)C(C)Sc2nc3ccccc3c(=O)n2CCO)c(=O)n(-c2ccccc2)n1C (stereo not given)	0	0	0	0	0	-
C/C(N)=N\S(=O)(=O)c1ccc(Cl)cc1	0	0	0	0	0	-
C=CS(=O)(=O)c1ccc(Oc2ccc(S(=O)(=O)C=C)cc2)cc1	15	64	0	0	0	14
SMILES	Wee1 stabilizer	MDM2 E3 inh	Hck Nef HTS	14-3-3 Bad inh	TbHK1 inh	Wee1 degr conf
CCCCOC(=O)CSc1nc2ccccc2o1	11.6	0	0	0	0	0
Nc1nnn(CC(=O)N/N=C/c2cn[nH]c2-c2ccccc2)n1	0	0	0	0	0	-
O=C(OCC(=O)c1ccccc1Cl)c1cnccn1	12.2	0	0	0	0	0
CCCCCCCCCn1c2c(c(=N)c3c1CCC3)CCCC2	11	0	0	0	0	0
CN1/C(=C\C(=O)COC(=O)CNC(=O)c2ccccc2F)C(C)(C)c2ccccc21	23	0	0	0	0	0
COc1ccc(CCNS(=O)(=O)c2cc(C(=O)O)c(Cl)cc2Cl)cc1	0	0	0	0	0	-
CC(C)Sc1nc2c(c(=O)[nH]c(=O)n2C)n1C	0	0	0	0	0	-
C(=N\Nc1nc2ccccc2s1)/c1ccco1	11.9	0	0	0	0	0
CCOc1ccc(S(=O)(=O)NCCC(=O)N2CCN(c3ccc(OC)cc3)CC2)cc1	11.2	0	0	0	0	0
CC(C)(CNC(=O)C1CCCC1)CNC(=O)C1CCCC1	11	0	0	0	0	0
CC(C)(C)C(=O)Cn1ncc(Cl)c(Cl)c1=O	0	0	0	0	0	-
CC(C)C(=O)Nc1nnc(Cc2c[nH]c3ccccc23)s1	0	0	0	0	0	-
O=C(c1nc2ccccn2c1CNCCCn1ncc2ccccc21)N1CCOCC1	0	0	0	0	0	-
O=C(NNC(=O)C12CC3CC(CC(C3)C1)C2)[C@@H]1C[C@H]1c1ccccc1	20	0	0	0	0	0
O=C(C1=NN[C@@H]2C(=O)N(c3cccc(F)c3)C(=O)[C@H]12)c1ccc2ccccc2n1	0	0	0	0	0	-
Cc1cccc(-n2c(=S)[nH]c3nc4c(cc3c2=O)COC(C)(C)C4)c1	17.6	0	0	0	0	0
COc1ccc(Nc2nc(Cl)nc(Nc3ccc(OC)cc3)n2)cc1	13	0	0	0	0	0
COc1cccc([C@@H]2Oc3ccc(OC)cc3C(=O)[C@H]2OC(=O)NCc2ccc3c(c2)OCO3)c1	0	-	0	0	0	-
Cc1ccc(N(CC(=O)N/N=C/c2cc(C)n(-c3ccccc3C)c2C)S(C)(=O)=O)cc1	12	0	0	0	0	0
Cc1nc(NC(=O)c2ccc(Br)o2)sc1C	11	0	0	0	0	0
CN(C)c1ccc(NC(=O)CCn2c(=S)oc3ccccc32)cc1	11	0	0	0	0	0
COc1ccc(C(=O)N=c2sc3c(C)ccc(OC)c3n2C)cc1OC	12.3	0	0	0	0	0
Cc1cccc(NC(=O)CN2C(=O)N/C(=C/c3ccc(-c4cccc(C(=O)O)c4C)o3)C2=O)c1	0	0	0	0	0	-
CC(NC(=O)COC(=O)C1CSC2(C)CCC(=O)N12)C12CC3CC(CC(C3)C1)C2 (stereo not given)	12.2	0	0	0	0	0
CC12CN3CC(C)(CN(C1)C3c1ccc(F)cc1)C2 (stereo not given)	0	0	0	0	0	-
SMILES	Wee1 stabilizer	MDM2 E3 inh	Hck Nef HTS	14-3-3 Bad inh	TbHK1 inh	Wee1 degr conf
Cc1ccc(/C=N/NC(=O)c2ccc3c(c2)OCCO3)s1	12	0	0	0	0	11
O=C(CSc1nnc(-c2ccncc2)n1CCc1ccccc1)N1CCCC1	12	-	0	0	0	0
COc1ccc(CCC(=O)Nc2ccccc2C(F)(F)F)cc1	0	0	0	0	0	-
NS(=O)(=O)c1ccc(NC(=O)CSc2nc3ccccc3[nH]2)cc1	11.3	0	0	0	0	0
COc1ccc2c(COC(=O)CC3Sc4ccccc4NC3=O)cc(=O)oc2c1 (stereo not given)	11	0	0	0	0	0
COc1cccc(C(=O)N=c2sc3c(C)ccc(OC)c3n2C)c1	-	0	-	0	-	-
